Results published in PubChem BioAssay.
Activity calls are given as the source filed them.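 Rule for the calls, unless noted: active = fluorescence slope after compound addition differing from the mean of all tested samples at 99.7% confidence, mostly higher but some lower; inactive = the rest.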

What was measured:
[1] = inhibitors of TNFa-induced NFkB p65 translocation, primary screen, imaging, HUVEC, MLSMR starter and 10KST1 sets (AID 438;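 active = inhibition above 20% together with a positive visual image hit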;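 note: compound added about 3h40 before a 20 min TNFalpha stimulation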;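 for inhibition: signal is the nuclear over cytoplasmic p65 intensity ratio per well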); details: HUVEC TNFa-induced p65 nuclear translocation; cell count: measured here: nuclei count (cytotoxicity indicator), at 2.08 µM; inhibition: at 2 µM, stronger effect = higher value, 0% TNFa-plus-vehicle, 100% no-TNFa wells
[2] = inhibitors of mutant huntingtin aggregation, primary screen, imaging, exon1htt(103Q)mCFP cells, high-content imaging (AID 483;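 active = visual image review flags a hit and inhibition of aggregation exceeds 20%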;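 note: compound exposure lasted 3 days before fixation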;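 for nuclei count: percent of the per-plate median nuclei count of sample wells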); details: exon1htt(103Q)mCFP cell line, aggregate imaging, at 2 µM; inhibition of aggregation: stronger effect = higher value; nuclei count: measured here: cell count, toxicity
[3] = inhibitors of E-selectin induction by TNFa, primary screen, imaging, HUVEC, immunofluorescence, MLSMR starter and 10KST1 sets (AID 487;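 active = visually confirmed hit in the image check and inhibition above 20%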;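 for inhibition: signal is fraction of cell area covered by stained E-selectin grains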;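 for nuclei count: 100% = median nuclei count of all wells on the same plate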); details: HUVEC TNFalpha-induced E-selectin immunofluorescence imaging, at 2 µM; inhibition: stronger effect = higher value; nuclei count: measured here: cell number, toxicity
[4] = target: Voltage-gated potassium channel subunit beta-2 (Rattus norvegicus) (UniProt P62483); assay: KvBeta enzyme negative modulators, primary screen, biochemical, NADPH fluorescence (AID 622;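 active = fluorescence slope higher than the sample average by over 3 SD, cut at about -0.22 in these data, passing the limit was not always enough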;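 note: slope of raw intensity against log time taken from 70 to 1610 s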); details: recombinant KvBeta, 4-cyanobenzaldehyde reduction, at 10 µM, stronger effect = higher value
Chain of Voltage-gated potassium channel subunit beta-2 (Rattus norvegicus) (P62483 whole entry, looked up): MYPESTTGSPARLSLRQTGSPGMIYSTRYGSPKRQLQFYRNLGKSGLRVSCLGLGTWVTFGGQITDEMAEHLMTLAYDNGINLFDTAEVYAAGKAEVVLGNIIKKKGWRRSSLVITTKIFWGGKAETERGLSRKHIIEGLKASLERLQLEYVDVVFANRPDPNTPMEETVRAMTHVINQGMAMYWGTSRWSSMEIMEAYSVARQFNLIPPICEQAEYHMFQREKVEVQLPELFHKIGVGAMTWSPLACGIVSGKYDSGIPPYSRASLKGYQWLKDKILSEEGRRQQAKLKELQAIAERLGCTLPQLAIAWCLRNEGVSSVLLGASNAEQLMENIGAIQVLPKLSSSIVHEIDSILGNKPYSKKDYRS

[5] = target: Voltage-gated potassium channel subunit beta-2 (Rattus norvegicus) (UniProt P62483); assay: KvBeta positive modulators, primary screen, biochemical, NADPH fluorescence (AID 623;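 active = NADPH fluorescence slope more negative than the mean of all samples by about 3 SD, 99.7% confidence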;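 note: fluorescence intensity change per second fitted from 20 to 320 s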); details: Recombinant KvBeta, NADPH fluorescence decrease slope, 10 min; at 10 µM; stronger effect = lower value
[6] = target: Muscarinic acetylcholine receptor M4 (Homo sapiens) (UniProt P08173); assay: compounds altering M4/GIRK thallium flux, either direction, primary screen, M4 allosteric agonist project, cell-based, HEK293 M4/GIRK, BTC-AM (AID 625); details: at 10 µM, actives lie on both sides;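 note: thallium influx through GIRK channels coupled to M4 in HEK293 cells with BTC-AM dye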
Chain of Muscarinic acetylcholine receptor M4 (Homo sapiens) (P08173 whole entry, looked up): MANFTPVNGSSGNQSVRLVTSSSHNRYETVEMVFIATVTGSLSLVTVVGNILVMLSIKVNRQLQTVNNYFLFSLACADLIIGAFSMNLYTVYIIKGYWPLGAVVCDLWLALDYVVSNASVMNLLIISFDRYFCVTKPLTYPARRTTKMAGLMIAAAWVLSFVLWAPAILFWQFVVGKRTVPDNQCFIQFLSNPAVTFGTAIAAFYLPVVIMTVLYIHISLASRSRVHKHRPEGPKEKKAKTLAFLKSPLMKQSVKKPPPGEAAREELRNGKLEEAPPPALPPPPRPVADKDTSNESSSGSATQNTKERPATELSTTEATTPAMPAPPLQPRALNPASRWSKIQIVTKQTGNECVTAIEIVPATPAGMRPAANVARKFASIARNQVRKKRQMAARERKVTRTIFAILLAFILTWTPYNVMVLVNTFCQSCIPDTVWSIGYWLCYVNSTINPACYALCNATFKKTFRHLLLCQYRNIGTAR
Outline: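 Material: HEK293 cells with M4 receptor and GIRK channels; Times: cells overnight at 37 °C, BTC-AM loading 1 h, reads 2 min total; Technique: kinetic BTC-AM fluorescence sampled at 1 Hz, 10 s pre-addition baseline; Read-out basis: slope over 15–24 s of trace normalized to starting intensity; Controls: carbachol positive, DMSO negative.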

[7] = inhibitors of Sendai virus-induced IRF3 signaling, primary screen, TLR/RLR signaling modifier project, cell-based, Sendai virus stimulus, luciferase, 10K MLSCN set (AID 602276;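 active = inhibition at or above 50% at 10 µM; inactive = inhibition below 50%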;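 note: firefly luciferase from ISG56 promoter only with Renilla not read in this screen; 0% = Sendai virus plus DMSO and 100% = medium plus DMSO without virus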); details: HEK293 RL24 IRF3 luciferase reporter, at 10 µM, stronger effect = higher value
[8] = inhibitors of poly I:C-induced TLR3 signaling, primary screen, cell-based, poly I:C stimulus, luciferase, 10K MLSCN set (AID 602277;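 active = inhibition of the reporter signal at or above 50%; inactive = inhibition below 50%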); details: HEK293-TLR3 RL24 IRF3 luciferase reporter, at 10 µM, stronger effect = higher value

Structure (SMILES)	cell count [1]	inhibition [1]	inhibition of aggregation [2]	nuclei count [2] [%]	inhibition [3]	nuclei count [3] [%]	fluorescence slope [4]	NADPH fluorescence slope [5]	fluorescence slope [6]	inhibition [7]	inhibition [8]
CC(=O)c1c(C)[nH]c(C(=O)NCc2cccs2)c1C	471	2.9% (inactive)	15.8% (inactive)	116	-76.6% (inactive)	95.6	-0.561 (inactive)	-4.9e-05 (inactive)	0.00619 (inactive)	-3.69% (inactive)	-17.2% (inactive)
COC(=O)c1sc(NC(=O)c2ccoc2C)nc1C	554	-7.5% (inactive)	8.8% (inactive)	94.1	15.5% (inactive)	98	-0.557 (inactive)	8.6e-06 (inactive)	0.00464 (inactive)	-18.1% (inactive)	-76.5% (inactive)
O=C(Nc1ccc(N2CCOCC2)c(F)c1)c1ccncc1	262	-3.2% (inactive)	0.1% (inactive)	99.8	-30% (inactive)	90	-0.451 (inactive)	8.4e-05 (inactive)	0.00591 (inactive)	-9.16% (inactive)	-33.6% (inactive)
C/C(=N\O)c1ccc2c3c([nH]c2c1)CCCC3	364	-1.9% (inactive)	6.7% (inactive)	87.1	-78.7% (inactive)	96.4	-0.532 (inactive)	-3.8e-05 (inactive)	0.006 (inactive)	-28% (inactive)	-111% (inactive)
O=C(NCC1CCCO1)C1CC(c2ccc(Cl)c(Cl)c2)=NO1 (centres undefined)	838	-0.7% (inactive)	4.4% (inactive)	103	-247% (inactive)	132	-0.472 (inactive)	-3.1e-05 (inactive)	0.00536 (inactive)	3.78% (inactive)	-3.62% (inactive)
COc1ccc(-c2noc(-c3cc(Cl)ccc3Cl)n2)cc1OC	686	-10.5% (inactive)	-10.9% (inactive)	104	14.6% (inactive)	86.8	-0.526 (inactive)	-2.2e-05 (inactive)	0.00828 (inactive)	0.153% (inactive)	-15.5% (inactive)
CCC(=O)N1CCc2cc(OC)c(OC)cc2C1COc1ccc(C(=O)OC)cc1 (centres undefined)	767	-20.4% (inactive)	-5.1% (inactive)	128	36.5% (inactive)	108	-0.543 (inactive)	-2e-05 (inactive)	0.00388 (inactive)	23.8% (inactive)	6.29% (inactive)
CCOC(=O)c1[nH]nc(-c2c(O)cc(C)cc2O)c1-c1csc(C)n1	495	-16.3% (inactive)	-2.1% (inactive)	87.5	56.2% (inactive)	61.3	-0.453 (inactive)	-0.000313 (inactive)	0.00535 (inactive)	-7.71% (inactive)	-0.807% (inactive)
CN(C)c1cccc(N=C2C=C(N3CCOCC3)CC(C)(C)C2)c1	473	2.4% (inactive)	8.4% (inactive)	86.3	-54.6% (inactive)	116	-0.55 (inactive)	-1.9e-05 (inactive)	0.00498 (inactive)	-0.858% (inactive)	16.5% (inactive)
C/C(N)=C(\C#N)C(=O)NCCc1ccccn1	326	-1.7% (inactive)	-11.6% (inactive)	106	-26.9% (inactive)	102	-0.613 (inactive)	2e-05 (inactive)	0.00369 (inactive)	7.83% (inactive)	13.8% (inactive)
N=c1sc2ccccc2n1-c1ccccc1	402	10.9% (inactive)	14.5% (inactive)	96.6	-469% (inactive)	114	-0.583 (inactive)	-1.3e-05 (inactive)	0.00638 (inactive)	15.3% (inactive)	14.4% (inactive)
Cc1csc(NC(=O)c2cccc(S(=O)(=O)N3CCCCC3)c2)n1	352	7.4% (inactive)	-9.9% (inactive)	96.8	-30.5% (inactive)	109	-0.587 (inactive)	-3e-05 (inactive)	0.00964 (inactive)	-5.34% (inactive)	16.9% (inactive)
COc1cc(NS(=O)(=O)c2cccc3nsnc23)c(C(=O)O)cc1OC	296	-6% (inactive)	-7.8% (inactive)	95.9	5.3% (inactive)	136	-0.575 (inactive)	-4.3e-05 (inactive)	0.00636 (inactive)	14.8% (inactive)	17.5% (inactive)
Cn1nnnc1SCC(=O)NCc1ccco1	467	4.6% (inactive)	-7.3% (inactive)	133	-60.2% (inactive)	172	-0.443 (inactive)	0.000107 (inactive)	0.00818 (inactive)	-10.5% (inactive)	-15.1% (inactive)
Cn1c(SCC(N)=O)nnc1C1CCN(S(=O)(=O)c2ccccc2C(F)(F)F)CC1	554	-12.3% (inactive)	4% (inactive)	88.2	33.9% (inactive)	96.6	-0.214 (inactive)	-3.4e-05 (inactive)	0.00588 (inactive)	10.8% (inactive)	19.2% (inactive)
CCn1cc(C(=O)NCC2COc3ccccc3O2)c2cc(OC)c(OC)cc2c1=O (centres undefined)	481	-29.9% (inactive)	-6.2% (inactive)	101	-124% (inactive)	116	-0.481 (inactive)	-6.7e-05 (inactive)	0.00554 (inactive)	11.8% (inactive)	-1.62% (inactive)
Clc1ccccc1-c1nnc2sc(-c3ccccn3)nn12	420	-4.1% (inactive)	24.3% (inactive)	84.8	-102% (inactive)	118	-0.447 (inactive)	-6.3e-05 (inactive)	0.00382 (inactive)	14.6% (inactive)	14.1% (inactive)
COc1ccc(-c2cc(C(F)(F)F)nc(SCCC(=O)N3CCOCC3)n2)cc1	506	-6.7% (inactive)	-23.3% (inactive)	83.6	-59.7% (inactive)	133	-0.596 (inactive)	-1.1e-06 (inactive)	0.00462 (inactive)	16.4% (inactive)	-4.79% (inactive)
Cc1cc(-c2nc3ncccc3o2)ccc1N	306	-8.9% (inactive)	23.3% (inactive)	102	-35.5% (inactive)	99.8	-0.0237 (inactive)	9.6e-08 (inactive)	0.00386 (inactive)	-34.7% (inactive)	-101% (inactive)
